Test results as given in ChEMBL document CHEMBL3414431, “Synthesis, biological evaluation and molecular docking of some substituted pyrazolines and isoxazolines as potential antimicrobial agents” (2015).
Values after ≈ are worked out from the molar mass of the structure shown.

Key:
Aspergillus flavus [1] = assay: Antimicrobial activity against Aspergillus flavus ATCC 9643 assessed as diameter of zone of inhibition at 2 mg/ml after 24 hrs by agar well diffusion method; assay type: functional; conditions: ATCC 9643, 24 h, read-out: DIZ
How it was run: (§1)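 Agar well diffusion. Fungi were grown on Sabouraud dextrose agar and bacteria on nutrient agar (peptone, beef extract, NaCl, agar), with the inoculum spread over the medium. Wells were bored and filled with test drug at 2.0 mg/ml in DMSO. Plates sat 1 h at room temperature for diffusion, then 37 °C for 24 h. Inhibition zone diameter (mm, including well) is reported as mean ± SEM.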

Aspergillus fumigatus [2] = assay: Antimicrobial activity against Aspergillus fumigatus ATCC 1022 assessed as diameter of zone of inhibition at 2 mg/ml after 24 hrs by agar well diffusion method; assay type: functional; conditions: ATCC 1022, 24 h, read-out: DIZ; how it was run: as §1
Aspergillus versicolor [3] = assay: Antimicrobial activity against Aspergillus versicolor ATCC 10072 after 48 hrs by two-fold serial dilution method; assay type: functional; conditions: ATCC 10072, 48 h
How it was run: (§2)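 Two-fold serial broth dilution of compounds, 100 down to 3.125 (six levels). Each was inoculated with fungal suspension at 10^6 CFU/mL in suitable broth and incubated at 37 °C for 48 h. Growth was judged by turbidity to assign the minimum inhibitory concentration.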

Candida albicans [4] = assay: Antimicrobial activity against Candida albicans ATCC 12031 assessed as diameter of zone of inhibition at 2 mg/ml after 24 hrs by agar well diffusion method; assay type: functional; conditions: ATCC 12031, 24 h, read-out: DIZ; how it was run: as §1
Candida albicans [5] = assay: Antimicrobial activity against Candida albicans ATCC 12031 after 48 hrs by two-fold serial dilution method; assay type: functional; conditions: ATCC 12031, 48 h; how it was run: as §2
Escherichia coli = assay: Antimicrobial activity against Escherichia coli ATCC 25922 assessed as diameter of zone of inhibition at 2 mg/ml after 24 hrs by agar well diffusion method; assay type: functional; conditions: ATCC 25922, 24 h, read-out: DIZ; how it was run: as §1
Aspergillus versicolor [6] = assay: Antimicrobial activity against Aspergillus versicolor ATCC 10072 assessed as diameter of zone of inhibition at 2 mg/ml after 24 hrs by agar well diffusion method; assay type: functional; conditions: ATCC 10072, 24 h, read-out: DIZ; how it was run: as §1
Aspergillus fumigatus [7] = assay: Antimicrobial activity against Aspergillus fumigatus ATCC 1022 after 48 hrs by two-fold serial dilution method; assay type: functional; conditions: ATCC 1022, 48 h; how it was run: as §2
Staphylococcus aureus [8] = assay: Antimicrobial activity against Staphylococcus aureus ATCC 25923 assessed as diameter of zone of inhibition at 2 mg/ml after 24 hrs by agar well diffusion method; assay type: functional; conditions: ATCC 25923, 24 h, read-out: DIZ; how it was run: as §1
Aspergillus flavus [9] = assay: Antimicrobial activity against Aspergillus flavus ATCC 9643 after 48 hrs by two-fold serial dilution method; assay type: functional; conditions: ATCC 9643, 48 h; how it was run: as §2
Aspergillus flavus [10] = assay: Antimicrobial activity against Aspergillus flavus ATCC 9643 assessed as diameter of zone of inhibition at 20 microg/disc after 24 hrs by agar well diffusion method; assay type: functional; conditions: ATCC 9643, 24 h, read-out: DIZ
How it was run: (§3)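 Fungal inoculum spread on Sabouraud dextrose agar. 6 mm wells bored and filled with test drug at 2.0 mg/ml in DMSO (stock-as-added). Plates held 1 h at room temperature for diffusion, then incubated at 37 °C for 24 h. Inhibition zone diameter measured in mm, including well diameter. Reported as mean ± SEM.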

Aspergillus versicolor [11] = assay: Antimicrobial activity against Aspergillus versicolor ATCC 10072 assessed as diameter of zone of inhibition at 20 microg/disc after 24 hrs by agar well diffusion method; assay type: functional; conditions: ATCC 10072, 24 h, read-out: DIZ; how it was run: as §3
Aspergillus fumigatus [12] = assay: Antimicrobial activity against Aspergillus fumigatus ATCC 1022 assessed as diameter of zone of inhibition at 20 microg/disc after 24 hrs by agar well diffusion method; assay type: functional; conditions: ATCC 1022, 24 h, read-out: DIZ; how it was run: as §3
Candida albicans [13] = assay: Antimicrobial activity against Candida albicans ATCC 12031 assessed as diameter of zone of inhibition at 20 microg/disc after 24 hrs by agar well diffusion method; assay type: functional; conditions: ATCC 12031, 24 h, read-out: DIZ; how it was run: as §3
Staphylococcus aureus [14] = assay: microbe, parasite or virus in culture; conditions: ATCC 25923, 24 h, read-out: DIZ

| SMILES | zone of inhibition at 2000 µg/mL (Aspergillus flavus [1]) | zone of inhibition at 2000 µg/mL (Aspergillus fumigatus [2]) | MIC (Aspergillus versicolor [3]) | zone of inhibition at 2000 µg/mL (Candida albicans [4]) | MIC (Candida albicans [5]) | zone of inhibition at 2000 µg/mL (Escherichia coli) | zone of inhibition at 2000 µg/mL (Aspergillus versicolor [6]) | MIC (Aspergillus fumigatus [7]) | zone of inhibition at 2000 µg/mL (Staphylococcus aureus [8]) | MIC (Aspergillus flavus [9]) | zone of inhibition at 20 µg/disc (Aspergillus flavus [10]) | zone of inhibition at 20 µg/disc (Aspergillus versicolor [11]) | zone of inhibition at 20 µg/disc (Aspergillus fumigatus [12]) | zone of inhibition at 20 µg/disc (Candida albicans [13]) | zone of inhibition at 25 µg/disc (Staphylococcus aureus [14]) |
| --- | --- | --- | --- | --- | --- | --- | --- | --- | --- | --- | --- | --- | --- | --- | --- |
| Cc1cc(O)c(C2=NOC(c3ccccc3Cl)C2)c(C)c1Cl (centres undefined) | 20 mm | 21 mm | 12.5 µg/mL (≈ 37.2 µM) | 23 mm | 12.5 µg/mL (≈ 37.2 µM) | 8 mm | 20 mm | 6.25 µg/mL (≈ 18.6 µM) | 11 mm | 12.5 µg/mL (≈ 37.2 µM) |  |  |  |  |  |
| COc1cc(C2CC(c3c(O)cc(C)c(Cl)c3C)=NN2)cc(OC)c1OC (centres undefined) | 15 mm | 21 mm | 12.5 µg/mL (≈ 32 µM) | 20 mm | 12.5 µg/mL (≈ 32 µM) | 9 mm | 16 mm | 12.5 µg/mL (≈ 32 µM) | 10 mm | 12.5 µg/mL (≈ 32 µM) |  |  |  |  |  |
| COc1cc(C)c(Cl)c(C)c1C(=O)C1=NNCC1c1ccccc1[N+](=O)[O-] (centres undefined) | 19 mm | 20 mm | 12.5 µg/mL (≈ 32.2 µM) | 20 mm | 25 µg/mL (≈ 64.5 µM) | 9 mm | 19 mm | 12.5 µg/mL (≈ 32.2 µM) | 10 mm | 12.5 µg/mL (≈ 32.2 µM) |  |  |  |  |  |
| COc1ccccc1C1CNN=C1C(=O)c1c(OC)cc(C)c(Cl)c1C (centres undefined) | 19 mm | 18 mm | 12.5 µg/mL (≈ 33.5 µM) | 21 mm | 12.5 µg/mL (≈ 33.5 µM) | 8 mm | 20 mm | 12.5 µg/mL (≈ 33.5 µM) | 9 mm | 6.25 µg/mL (≈ 16.8 µM) |  |  |  |  |  |
| COc1ccc(C2CC(c3c(O)cc(C)c(Cl)c3C)=NO2)cc1 (centres undefined) | 16 mm | 16 mm | 25 µg/mL (≈ 75.3 µM) | 22 mm | 12.5 µg/mL (≈ 37.7 µM) | 8 mm | 15 mm | 25 µg/mL (≈ 75.3 µM) | 11 mm | 6.25 µg/mL (≈ 18.8 µM) |  |  |  |  |  |
| Cc1cc(O)c(C2=NOC(c3ccc(Cl)cc3)C2)c(C)c1Cl (centres undefined) | 20 mm | 20 mm | 12.5 µg/mL (≈ 37.2 µM) | 22 mm | 12.5 µg/mL (≈ 37.2 µM) | 7 mm | 21 mm | 6.25 µg/mL (≈ 18.6 µM) | 12 mm | 12.5 µg/mL (≈ 37.2 µM) |  |  |  |  |  |
| OC(Cn1cncn1)(Cn1cncn1)c1ccc(F)cc1F [FLUCONAZOLE] |  |  | 3.12 µg/mL (≈ 10.2 µM) |  | 12.5 µg/mL (≈ 40.8 µM) |  |  | 12.5 µg/mL (≈ 40.8 µM) |  | 12.5 µg/mL (≈ 40.8 µM) | 21 mm | 21 mm | 22 mm | 21 mm |  |
| Cc1cc(O)c(C2=NNC(c3ccc(N(C)C)cc3)C2)c(C)c1Cl (centres undefined) | 13 mm | 18 mm | 12.5 µg/mL (≈ 36.4 µM) | 18 mm | 12.5 µg/mL (≈ 36.4 µM) | 8 mm | 13 mm | 12.5 µg/mL (≈ 36.4 µM) | 12 mm | 6.25 µg/mL (≈ 18.2 µM) |  |  |  |  |  |
| COc1ccc(C2CC(c3c(O)cc(C)c(Cl)c3C)=NN2)cc1OC (centres undefined) | 17 mm | 21 mm | 12.5 µg/mL (≈ 34.6 µM) | 20 mm | 12.5 µg/mL (≈ 34.6 µM) | 8 mm | 16 mm | 12.5 µg/mL (≈ 34.6 µM) | 11 mm | 25 µg/mL (≈ 69.3 µM) |  |  |  |  |  |
| O=C(O)c1cn(C2CC2)c2cc(N3CCNCC3)c(F)cc2c1=O [CIPROFLOXACIN] |  |  |  |  |  |  |  |  |  |  |  |  |  |  | 24 mm |
| Cc1cc(O)c(C2=NOC(c3ccccc3)C2)c(C)c1Cl (centres undefined) | 15 mm | 21 mm | 25 µg/mL (≈ 82.8 µM) | 22 mm | 25 µg/mL (≈ 82.8 µM) | 8 mm | 17 mm | 12.5 µg/mL (≈ 41.4 µM) | 11 mm | 6.25 µg/mL (≈ 20.7 µM) |  |  |  |  |  |
| COc1cc(C)c(Cl)c(C)c1C(=O)C1=NNCC1c1ccccc1 (centres undefined) | 21 mm | 20 mm | 12.5 µg/mL (≈ 36.5 µM) | 19 mm | 25 µg/mL (≈ 72.9 µM) | 8 mm | 19 mm | 6.25 µg/mL (≈ 18.2 µM) | 10 mm | 6.25 µg/mL (≈ 18.2 µM) |  |  |  |  |  |
| Cc1cc(O)c(C2=NNC(c3cccc(O)c3)C2)c(C)c1Cl (centres undefined) | 21 mm | 20 mm | 6.25 µg/mL (≈ 19.7 µM) | 23 mm | 12.5 µg/mL (≈ 39.5 µM) | 9 mm | 21 mm | 12.5 µg/mL (≈ 39.5 µM) | 11 mm | 3.12 µg/mL (≈ 9.86 µM) |  |  |  |  |  |
| COc1ccc(C2CC(c3c(O)cc(C)c(Cl)c3C)=NN2)cc1 (centres undefined) | 12 mm | 18 mm | 25 µg/mL (≈ 75.6 µM) | 18 mm | 50 µg/mL (≈ 151 µM) | 8 mm | 13 mm | 25 µg/mL (≈ 75.6 µM) | 11 mm | 6.25 µg/mL (≈ 18.9 µM) |  |  |  |  |  |
| COc1ccc(C2CC(c3c(O)cc(C)c(Cl)c3C)=NO2)cc1OC (centres undefined) | 15 mm | 15 mm | 12.5 µg/mL (≈ 34.5 µM) | 21 mm | 12.5 µg/mL (≈ 34.5 µM) | 9 mm | 14 mm | 6.25 µg/mL (≈ 17.3 µM) | 10 mm | 12.5 µg/mL (≈ 34.5 µM) |  |  |  |  |  |
